Values after ≈ are worked out from the molar mass of the structure shown.
Experiments:
Format in all cases: functional
[1] = system: Cryptococcus neoformans; test: Antifungal activity against Cryptococcus neoformans ATCC BLS108 after 72 hrs by micro-broth dilution method; conditions: ATCC BLS108, 72 h
In short: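 Quality-control ATCC strain included in each assay. Microbroth dilution per NCCLS M27-A2. DMSO-dissolved compounds were serially diluted in growth medium, inoculated and held at 35 °C, with MIC read at 72 h. MIC80 is the first well showing about 80% growth reduction versus the drug-free well. Tests were done in triplicate and the mean reported.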

[2] = system: Aspergillus fumigatus; test: Antifungal activity against Aspergillus fumigatus clinical isolate by micro-broth dilution method
In short: (§1)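 Clinical isolate. MIC by broth microdilution following the NCCLS M27-A2 reference method for yeasts. Compounds were dissolved in DMSO, serially diluted in growth medium, inoculated and incubated at 35 °C. MIC80 is the first well with about 80% less growth than the drug-free well. Each test was run three times and the mean of replicates reported.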

[3] = system: Candida albicans; test: Antifungal activity against Candida albicans ATCC Y0109 after 24 hrs by micro-broth dilution method; conditions: ATCC Y0109, 24 h
In short: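 ATCC quality-control strain, tested in every assay. NCCLS M27-A2 broth microdilution. Compounds were dissolved in DMSO, serially diluted in growth medium, inoculated and incubated at 35 °C, with growth read at 24 h. MIC80 is the first well with about 80% growth reduction relative to the drug-free control. Each test was run three times and the mean of replicates taken.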

[4] = system: Nannizzia gypsea; test: Antifungal activity against Microsporum gypseum clinical isolate by micro-broth dilution method; in short: as §1
[5] = Antifungal activity against Fonsecaea compacta clinical isolate by micro-broth dilution method; in short: as §1
[6] = system: Candida tropicalis; test: Antifungal activity against Candida tropicalis clinical isolate by micro-broth dilution method; in short: as §1
[7] = system: Trichophyton rubrum; test: Antifungal activity against Trichophyton rubrum clinical isolate by micro-broth dilution method; in short: as §1
[8] = system: Candida parapsilosis; test: Antifungal activity against Candida parapsilosis clinical isolate by micro-broth dilution method; conditions: Lodderomyces parapsilosis; in short: as §1

Compound | MIC80 [1] | MIC80 [2] | MIC80 [3] | MIC80 [4] | MIC80 [5] | MIC80 [6] | MIC80 [7] | MIC80 [8]
COc1ccc(/C=C/C(=O)Nc2ccc(N3CCN(CC(O)(Cn4cncn4)c4ccc(F)cc4F)CC3)c(C(F)(F)F)c2)cc1OC (configuration not stated) | 1 µg/mL (≈ 1.49 µM) | 4 µg/mL (≈ 5.95 µM) | 1 µg/mL (≈ 1.49 µM) | – | – | – | – | –
O=C(/C=C/c1ccc(Cl)cc1)Nc1ccc(N2CCN(CC(O)(Cn3cncn3)c3ccc(F)cc3F)CC2)c(C(F)(F)F)c1 (configuration not stated) | 0.25 µg/mL (≈ 0.386 µM) | 1 µg/mL (≈ 1.55 µM) | 1 µg/mL (≈ 1.55 µM) | – | – | – | – | –
O=C(/C=C/c1ccco1)Nc1ccc(N2CCN(CC(O)(Cn3cncn3)c3ccc(F)cc3F)CC2)c(C(F)(F)F)c1 (configuration not stated) | 0.25 µg/mL (≈ 0.415 µM) | 4 µg/mL (≈ 6.64 µM) | 0.25 µg/mL (≈ 0.415 µM) | – | – | – | – | –
CCC(C)n1ncn(-c2ccc(N3CCN(c4ccc(OCC5COC(Cn6cncn6)(c6ccc(Cl)cc6Cl)O5)cc4)CC3)cc2)c1=O (configuration not stated) [ITRACONAZOLE] | 1 µg/mL (≈ 1.42 µM) | 1 µg/mL (≈ 1.42 µM) | 1 µg/mL (≈ 1.42 µM) | 0.0156 µg/mL (≈ 0.0221 µM) | 0.25 µg/mL (≈ 0.354 µM) | 0.25 µg/mL (≈ 0.354 µM) | 0.0156 µg/mL (≈ 0.0221 µM) | 0.25 µg/mL (≈ 0.354 µM)
O=C(/C=C/c1ccccc1Cl)Nc1ccc(N2CCN(CC(O)(Cn3cncn3)c3ccc(F)cc3F)CC2)c(C(F)(F)F)c1 (configuration not stated) | 0.25 µg/mL (≈ 0.386 µM) | 4 µg/mL (≈ 6.18 µM) | 0.0625 µg/mL (≈ 0.0966 µM) | – | – | – | – | –
O=C(/C=C/c1cccc(Br)c1)Nc1ccc(N2CCN(CC(O)(Cn3cncn3)c3ccc(F)cc3F)CC2)c(C(F)(F)F)c1 (configuration not stated) | 0.25 µg/mL (≈ 0.362 µM) | 1 µg/mL (≈ 1.45 µM) | 0.25 µg/mL (≈ 0.362 µM) | – | – | – | – | –
O=C(/C=C/c1cccc([N+](=O)[O-])c1)Nc1ccc(N2CCN(CC(O)(Cn3cncn3)c3ccc(F)cc3F)CC2)c(C(F)(F)F)c1 (configuration not stated) | 0.0625 µg/mL (≈ 0.095 µM) | 4 µg/mL (≈ 6.08 µM) | 0.25 µg/mL (≈ 0.38 µM) | – | – | – | – | –
COc1cccc(OC)c1/C=C/C(=O)Nc1ccc(N2CCN(CC(O)(Cn3cncn3)c3ccc(F)cc3F)CC2)c(C(F)(F)F)c1 (configuration not stated) | 1 µg/mL (≈ 1.49 µM) | > 64 µg/mL | 0.25 µg/mL (≈ 0.372 µM) | – | – | – | – | –
O=C(/C=C/c1ccc([N+](=O)[O-])cc1)Nc1ccc(N2CCN(CC(O)(Cn3cncn3)c3ccc(F)cc3F)CC2)c(C(F)(F)F)c1 (configuration not stated) | 0.25 µg/mL (≈ 0.38 µM) | 4 µg/mL (≈ 6.08 µM) | 0.0156 µg/mL (≈ 0.0237 µM) | – | – | – | – | –
N#Cc1cccc(/C=C/C(=O)Nc2ccc(N3CCN(CC(O)(Cn4cncn4)c4ccc(F)cc4F)CC3)c(C(F)(F)F)c2)c1 (configuration not stated) | 0.25 µg/mL (≈ 0.392 µM) | 4 µg/mL (≈ 6.27 µM) | 0.25 µg/mL (≈ 0.392 µM) | – | – | – | – | –

Now from value to compound:

MIC80 [1] | MIC80 [2] | MIC80 [3] | MIC80 [4] | MIC80 [5] | MIC80 [6] | MIC80 [7] | MIC80 [8] | Compound
0.25 µg/mL (≈ 0.381 µM) | 0.25 µg/mL (≈ 0.381 µM) | 0.25 µg/mL (≈ 0.381 µM) | – | – | – | – | – | O=C(Nc1ccc(N2CCN(CC(O)(Cn3cncn3)c3ccc(F)cc3F)CC2)c(C(F)(F)F)c1)c1ccc(Cl)cc1Cl (configuration not stated)
1 µg/mL (≈ 1.6 µM) | 4 µg/mL (≈ 6.38 µM) | 0.25 µg/mL (≈ 0.399 µM) | – | – | – | – | – | Cc1ccc(/C=C/C(=O)Nc2ccc(N3CCN(CC(O)(Cn4cncn4)c4ccc(F)cc4F)CC3)c(C(F)(F)F)c2)cc1 (configuration not stated)
0.25 µg/mL (≈ 0.389 µM) | > 64 µg/mL | 4 µg/mL (≈ 6.22 µM) | 4 µg/mL (≈ 6.22 µM) | 4 µg/mL (≈ 6.22 µM) | 1 µg/mL (≈ 1.56 µM) | 4 µg/mL (≈ 6.22 µM) | 0.25 µg/mL (≈ 0.389 µM) | CC(C)(C)c1ccc(C(=O)Nc2ccc(N3CCN(CC(O)(Cn4cncn4)c4ccc(F)cc4F)CC3)c(C(F)(F)F)c2)cc1 (configuration not stated)
16 µg/mL (≈ 23.9 µM) | 64 µg/mL (≈ 95.4 µM) | 16 µg/mL (≈ 23.9 µM) | 4 µg/mL (≈ 5.97 µM) | 16 µg/mL (≈ 23.9 µM) | 4 µg/mL (≈ 5.97 µM) | 16 µg/mL (≈ 23.9 µM) | 4 µg/mL (≈ 5.97 µM) | O=C(Nc1ccc(N2CCN(CC(O)(Cn3cncn3)c3ccc(F)cc3F)CC2)c(C(F)(F)F)c1)c1ccc(OC(F)(F)F)cc1 (configuration not stated)
1 µg/mL (≈ 1.67 µM) | 64 µg/mL (≈ 107 µM) | 1 µg/mL (≈ 1.67 µM) | 1 µg/mL (≈ 1.67 µM) | 16 µg/mL (≈ 26.6 µM) | 1 µg/mL (≈ 1.67 µM) | 4 µg/mL (≈ 6.66 µM) | 0.25 µg/mL (≈ 0.416 µM) | Cc1ccc(C(=O)Nc2ccc(N3CCN(CC(O)(Cn4cncn4)c4ccc(F)cc4F)CC3)c(C(F)(F)F)c2)cc1 (configuration not stated)
16 µg/mL (≈ 26.5 µM) | 4 µg/mL (≈ 6.62 µM) | 4 µg/mL (≈ 6.62 µM) | 1 µg/mL (≈ 1.65 µM) | 4 µg/mL (≈ 6.62 µM) | 1 µg/mL (≈ 1.65 µM) | 4 µg/mL (≈ 6.62 µM) | 0.25 µg/mL (≈ 0.414 µM) | O=C(Nc1ccc(N2CCN(CC(O)(Cn3cncn3)c3ccc(F)cc3F)CC2)c(C(F)(F)F)c1)c1ccc(F)cc1 (configuration not stated)
0.25 µg/mL (≈ 0.396 µM) | 4 µg/mL (≈ 6.34 µM) | 0.0156 µg/mL (≈ 0.0247 µM) | – | – | – | – | – | O=C(/C=C/c1ccc(F)cc1)Nc1ccc(N2CCN(CC(O)(Cn3cncn3)c3ccc(F)cc3F)CC2)c(C(F)(F)F)c1 (configuration not stated)
1 µg/mL (≈ 1.62 µM) | 4 µg/mL (≈ 6.49 µM) | 1 µg/mL (≈ 1.62 µM) | 1 µg/mL (≈ 1.62 µM) | 16 µg/mL (≈ 25.9 µM) | 1 µg/mL (≈ 1.62 µM) | 1 µg/mL (≈ 1.62 µM) | 1 µg/mL (≈ 1.62 µM) | COc1ccc(C(=O)Nc2ccc(N3CCN(CC(O)(Cn4cncn4)c4ccc(F)cc4F)CC3)c(C(F)(F)F)c2)cc1 (configuration not stated)
0.25 µg/mL (≈ 0.426 µM) | 4 µg/mL (≈ 6.82 µM) | 1 µg/mL (≈ 1.7 µM) | 1 µg/mL (≈ 1.7 µM) | 4 µg/mL (≈ 6.82 µM) | 1 µg/mL (≈ 1.7 µM) | 1 µg/mL (≈ 1.7 µM) | 0.25 µg/mL (≈ 0.426 µM) | O=C(Nc1ccc(N2CCN(CC(O)(Cn3cncn3)c3ccc(F)cc3F)CC2)c(C(F)(F)F)c1)c1ccccc1 (configuration not stated)

— ChEMBL document CHEMBL1795297, “Design, synthesis and molecular docking studies of novel triazole as antifungal agent” (2011)
